How the values were obtained:
[1] = target: T1, cGMP-inhibited 3',5'-cyclic phosphodiesterase 3A (Homo sapiens, UniProt Q14432); assay: Inhibition of human recombinant PDE3A assessed as cGMP hydrolysis at 50 uM after 60 mins by fluorescence polarization assay using tetramethylrhodamine-tagged cGMP as substrate
Outline: (§1)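 Single-point screen at 50 μM in triplicate. Recombinant PDE3A in 10 mM Tris-HCl pH 7.2, 10 mM MgCl2, 0.05% NaN3, 0.1% phosphate-free BSA. Substrate 50 nM FI-cAMP and/or TAMRA-cGMP, hydrolysis read simultaneously by IMAP fluorescence polarization after 60 min at room temperature and termination with binding solution.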

[2] = target: T1, cGMP-inhibited 3',5'-cyclic phosphodiesterase 3A; assay: Inhibition of human recombinant PDE3A assessed as cAMP hydrolysis at 50 uM after 60 mins by fluorescence polarization assay using fluorescein-tagged cAMP as substrate; outline: as §1
[3] = tested on: HT-29; assay: Growth inhibition of human HT-29 cells at 50 uM after 72 hrs by luminescent assay; assay type: functional; conditions: HT-29, 72 h, read-out: GI
Outline: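 HT-29 cells in RPMI 1640 with 5% FBS at 37 °C, 5% CO2, >95% viability required. Plated at 5000 cells/well and left 18–24 h, then given 50 μM compound in triplicate. Viability measured 72 h later by CellTiter-Glo luminescence.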

[4] = tested on: HT-29; assay: Growth inhibition of human HT-29 cells after 72 hrs by luminescent assay; assay type: functional, cell-based; conditions: HT-29, 72 h
Outline: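 HT-29 cells (ATCC) in RPMI 1640 + 5% FBS, 37 °C, 5% CO2; only cultures >95% viable (Trypan blue) used. Seeded 5000 cells/well, 18–24 h before treatment. Live cells read by CellTiter-Glo luminescence (ATP content) 72 h post-treatment.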

[5] = target: T1, cGMP-inhibited 3',5'-cyclic phosphodiesterase 3A; assay: Inhibition of human recombinant PDE3A assessed as cGMP hydrolysis after 60 mins by fluorescence polarization assay using tetramethylrhodamine-tagged cGMP as substrate

T1 sequence (Q14432 whole entry): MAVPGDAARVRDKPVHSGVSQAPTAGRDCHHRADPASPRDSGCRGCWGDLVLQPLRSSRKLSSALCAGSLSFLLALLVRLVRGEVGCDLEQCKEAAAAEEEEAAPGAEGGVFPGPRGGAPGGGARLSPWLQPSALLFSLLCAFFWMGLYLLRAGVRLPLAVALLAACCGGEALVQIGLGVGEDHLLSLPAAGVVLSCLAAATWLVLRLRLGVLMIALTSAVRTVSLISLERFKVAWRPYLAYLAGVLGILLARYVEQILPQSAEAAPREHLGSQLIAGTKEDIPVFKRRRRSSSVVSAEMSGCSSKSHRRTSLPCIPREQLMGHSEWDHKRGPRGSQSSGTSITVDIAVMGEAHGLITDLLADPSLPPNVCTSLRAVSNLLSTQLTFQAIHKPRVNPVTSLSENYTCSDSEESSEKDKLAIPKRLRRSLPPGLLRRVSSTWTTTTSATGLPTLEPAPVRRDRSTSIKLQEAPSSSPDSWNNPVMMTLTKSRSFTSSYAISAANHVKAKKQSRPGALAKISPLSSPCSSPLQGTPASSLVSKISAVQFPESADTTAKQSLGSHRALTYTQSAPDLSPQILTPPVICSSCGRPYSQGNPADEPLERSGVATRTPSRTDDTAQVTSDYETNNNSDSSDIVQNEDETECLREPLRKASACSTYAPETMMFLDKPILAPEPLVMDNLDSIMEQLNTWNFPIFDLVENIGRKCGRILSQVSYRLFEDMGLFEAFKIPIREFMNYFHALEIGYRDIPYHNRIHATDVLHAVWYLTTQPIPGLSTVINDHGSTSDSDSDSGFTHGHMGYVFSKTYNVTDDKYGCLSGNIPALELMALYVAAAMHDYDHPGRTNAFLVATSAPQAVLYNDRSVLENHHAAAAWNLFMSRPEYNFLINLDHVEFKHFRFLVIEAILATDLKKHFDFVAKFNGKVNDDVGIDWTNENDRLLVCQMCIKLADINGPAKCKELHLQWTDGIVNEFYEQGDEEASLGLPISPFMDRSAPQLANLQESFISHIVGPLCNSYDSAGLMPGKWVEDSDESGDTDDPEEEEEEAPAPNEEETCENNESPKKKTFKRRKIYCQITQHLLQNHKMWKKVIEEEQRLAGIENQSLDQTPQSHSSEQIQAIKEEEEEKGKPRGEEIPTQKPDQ

SMILES | inhibition [1] [%] | inhibition [2] [%] | inhibition of growth at 50 µM [3] [%] | IC50 [4] [µM] | IC50 [5] [µM]
CCOc1ccccc1-c1cc(-c2ccc3c(c2)OCO3)[nH]c(=O)c1C#N | 14.4 | 7.65 | 8.28 |  | 
N#Cc1c(-c2ccsc2)cc(-c2ccc3c(c2)OCO3)[nH]c1=O | 20 | 8 | -25 |  | 
COc1ccccc1-c1cc(-c2ccc3c(c2)OCO3)[nH]c(=N)c1C#N | 35 | 45 | 95 | 4.17 | 
CCOc1ccccc1-c1cc(-c2ccc(Br)cc2)[nH]c(=N)c1C#N | 126 | 37.9 | 99.8 | 13 | 
COc1ccccc1-c1cc(-c2ccc(Br)cc2)[nH]c(=O)c1C#N | 15.1 | 6.12 | 13.6 |  | 
N#Cc1c(-c2cccs2)cc(-c2ccc3c(c2)OCO3)[nH]c1=N | 10 | 5 | -20 |  | 
N#Cc1c(-c2cccs2)cc(-c2ccc(Br)cc2)[nH]c1=N |  | 3.57 | 98.7 | 35 | 
N#Cc1c(-c2ccsc2)cc(-c2ccc3c(c2)OCO3)[nH]c1=N | 3 | 18 | 45 |  | 
CCOc1ccc(-c2cc(-c3ccc(Br)cc3)[nH]c(=N)c2C#N)cc1 | 50 | 30 | 75 | 14.2 | 
CCOc1ccc(-c2cc(-c3ccc4c(c3)OCO4)[nH]c(=N)c2C#N)cc1 | -8.99 | 45.9 | 87.7 | 12 | 
CCOc1ccc(-c2cc(-c3ccc(Br)cc3)[nH]c(=O)c2C#N)cc1 | 10.8 | 4.76 | 10.7 |  | 
N#Cc1c(-c2ccsc2)cc(-c2ccc(Br)cc2)[nH]c1=O | -5 | 2 | -25 |  | 
COc1ccccc1-c1cc(-c2ccc(Br)cc2)[nH]c(=N)c1C#N |  | 16.3 | 75 | 50 | 
CCOc1ccc(-c2cc(-c3ccc4c(c3)OCO4)[nH]c(=O)c2C#N)cc1 | 22.3 | 10.5 | 3.84 |  | 
COc1ccccc1-c1cc(-c2ccc3c(c2)OCO3)[nH]c(=O)c1C#N | 30 | 30 | 0 |  | 
N#Cc1c(-c2ccsc2)cc(-c2ccc(Br)cc2)[nH]c1=N | 42 | 1.5 | -5 |  | 
N#Cc1c(-c2cccs2)cc(-c2ccc3c(c2)OCO3)[nH]c1=O | 49.6 | 32.3 | 6.14 |  | 
CCOc1ccccc1-c1cc(-c2ccc(Br)cc2)nc(N)c1C#N |  |  |  |  | 27
Cc1[nH]c(=O)c(C#N)cc1-c1ccncc1 [MILRINONE] | 35 | 77 | 0 | > 50 | 
N#Cc1c(-c2cccs2)cc(-c2ccc(Br)cc2)[nH]c1=O | 4 | 3 | -20 |  | 
CCOc1ccccc1-c1cc(-c2ccc3c(c2)OCO3)[nH]c(=N)c1C#N | 26.2 | 19 | 91.2 | 3 | 
CCOc1ccccc1-c1cc(-c2ccc(Br)cc2)[nH]c(=O)c1C#N | 35.2 | 13.1 | 2.81 |  | 

Source: ChEMBL document CHEMBL1155296, “Design, synthesis and biological evaluation of novel pyridine derivatives as anticancer agents and phosphodiesterase 3 inhibitors” (Bioorg Med Chem, 2009)
